This note sets out measurements from ChEMBL document CHEMBL3102809, “Investigation of fluorinated and bifunctionalized 3-phenylchroman-4-one (isoflavanone) aromatase inhibitors” (Bioorg Med Chem, 2014).

The source made the active and inactive calls. The calls are words filed in the database; no cut-off is given here.

For the first experiment, the system named is MCF7. As to the kind of experiment: Cytotoxicity against estrogen-dependent human MCF7 cells after 72 hrs by MTT assay.
Settings: not given
Type of experiment: functional, cell-based. A general note: Tetrazolium assays rely on reduction of a dye to a coloured formazan, in cell work by metabolically active cells.
As to `O=C1c2cc(F)ccc2OCC1c1cccnc1` (configuration not stated), the “growth inhibition (GI)” value was “inactive”. On to `O=C1c2ccccc2OCC1c1ccc(-c2ccccc2)cc1` (configuration not stated), for which the “growth inhibition (GI)” value was “inactive”. Same read-out and setting: as for `COc1ccc2c(c1)C(=O)C(c1cccnc1)CO2` (configuration not stated), the entry is “inactive”.

The experiment is the same for the next values; noted with them: MCF7, 72 h.
`O=C1c2ccccc2OCC1c1cccnc1` (configuration not stated): the IC50 – broadly, the midpoint of a concentration-inhibition curve – was determined as 31 µM. On the same count and under the same terms, as for `O=C1c2cc(Br)ccc2OCC1c1ccccc1` (configuration not stated), the figure is 100 µM; as for `O=C1c2cccc(F)c2OCC1c1cccnc1` (configuration not stated), 43 µM.

In another experiment the test system is MCF7. Kind of experiment: Cytotoxicity against […] human MCF7 cells after 72 hrs by MTT assay. The format is functional, cell-based.
Settings: not given
An outline of the steps: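 MCF-7 cells were raised without estrogen and without phenol red. They were seeded at 15,000/well, incubated overnight at 37 °C, then treated 72 h with freshly dissolved compounds. Viability was read by MTT (4 h), with DMSO solubilization and absorbance at 570 nm, and IC50 was calculated.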
Consider `COc1ccc2c(c1)C(=O)C(c1cccnc1)CO2` (configuration not stated), for which the “growth inhibition (GI)” value is “inactive”.

Another experiment has as its target T1, Aromatase (Homo sapiens, UniProt P11511).
T1 sequence (P11511 whole entry): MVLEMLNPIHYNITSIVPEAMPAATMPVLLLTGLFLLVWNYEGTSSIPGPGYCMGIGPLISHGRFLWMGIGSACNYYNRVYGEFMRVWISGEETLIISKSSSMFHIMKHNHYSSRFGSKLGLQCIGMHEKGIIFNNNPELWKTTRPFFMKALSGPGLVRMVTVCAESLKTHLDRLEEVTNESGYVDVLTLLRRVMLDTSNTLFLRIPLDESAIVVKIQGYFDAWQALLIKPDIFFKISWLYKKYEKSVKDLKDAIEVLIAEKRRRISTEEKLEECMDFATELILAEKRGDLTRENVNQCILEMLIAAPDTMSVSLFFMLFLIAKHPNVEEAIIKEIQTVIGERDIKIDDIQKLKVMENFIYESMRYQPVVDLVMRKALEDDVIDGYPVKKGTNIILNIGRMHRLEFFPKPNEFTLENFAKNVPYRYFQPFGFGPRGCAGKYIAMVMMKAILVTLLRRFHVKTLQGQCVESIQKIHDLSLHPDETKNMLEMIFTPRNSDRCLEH
Settings: not given
On to `O=c1c(-c2ccccc2)coc2ccccc12` [ISOFLAVONE], for which the IC50 result is reported as “Not Active”.

The target of the next experiment is T1, Aromatase. As to the kind of experiment: Inhibition of human recombinant aromatase expressed in baculovirus-infected cell system using 7-methoxy-trifluoromethylcoumarin as substrate after 30 mins by fluorescence assay.
Settings: not given
Turning to `COc1ccc2c(c1)C(=O)C(c1ccc(Oc3ccccc3)cc1)CO2` (configuration not stated), the half-maximal inhibitory concentration (IC50) result is “Not Active”. The same measure, in the same setting: as for `O=C1c2cc(F)cc(F)c2OCC1c1ccccc1` (configuration not stated), the entry is “Not Active”; as for `O=C1c2ccccc2OCC1c1ccc(C(F)(F)F)cc1` (configuration not stated), “Not Active”.

The experiment is the same for the next values; noted with them: read-out: IC50.
Turning to `O=C1c2cccc(F)c2OCC1c1ccccc1` (configuration not stated), the IC50 is 15 µM. On the same count and under the same terms, as for `O=C1c2ccccc2OCC1c1ccc(F)cc1` (configuration not stated), the figure is 33 µM; as for `O=C1c2cc(F)ccc2OCC1c1cccnc1` (configuration not stated), 0.8 µM; as for `O=C1c2ccccc2OCC1c1ccccc1F` (configuration not stated), 24 µM. `O=C1c2cccc(F)c2OCC1c1cccnc1` (configuration not stated): the IC50 stood at 67.1 µM. Still for that read-out and setting: as for `COc1ccc2c(c1)C(=O)C(c1cccnc1)CO2` (configuration not stated), the figure is 2.5 µM. On to `O=C1c2c(ccc3ccccc23)OCC1c1ccc(Oc2ccccc2)cc1` (configuration not stated), for which the 50% inhibitory concentration (IC50) amounted to 190 µM. Turning to `O=C1c2ccccc2OCC1c1cc(F)cc(F)c1` (configuration not stated), the IC50 was found to be 20 µM. On the same count and under the same terms, as for `O=C1c2ccccc2OCC1c1cccc(F)c1` (configuration not stated), the figure is 35 µM.

System in another experiment: not listed separately
As to the kind of experiment: Ratio of IC50 for human MCF7 cells to IC50 for human recombinant aromatase.
Settings: not given
Take `O=C1c2cccc(F)c2OCC1c1ccccc1` (configuration not stated): the “Ratio IC50” value turned out to be 2. On the same count and under the same terms, as for `O=C1c2ccccc2OCC1c1ccc(F)cc1` (configuration not stated), the figure is 2. Same read-out and setting: as for `O=C1c2cc(F)ccc2OCC1c1ccccc1` (configuration not stated), the figure is 2.

Take `O=C1c2ccccc2OCC1c1ccccc1F` (configuration not stated): the “Ratio IC50” value is given as 2. Still for that read-out and setting: as for `O=C1c2cc(F)cc(F)c2OCC1c1ccccc1` (configuration not stated), the figure is 2; as for `O=C1c2ccccc2OCC1c1cccc(F)c1` (configuration not stated), 2; as for `O=C1c2ccccc2OCC1c1ccc(C(F)(F)F)cc1` (configuration not stated), 2.
